Test results published in ChEMBL document CHEMBL5058577, “EUbOPEN Chemogenomics Library 2 (Multiplex)” (2022).

Test system: U2OS
Test: Multiplex assay against U2OS
Assay type: toxicity, cell-based
Settings: human
Method in brief: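 Per cents of healthy-nucleus cells form the tubulin, mitochondrial-mass and membrane-permeability phenotype values. Live cells were stained at seeding with Hoechst33342, BioTracker Green Microtubule Cytoskeleton Dye, MitoTracker Red and Annexin V Alexa Fluor 680. After compound addition they were imaged on a CQ1 microscope at 37°C and 5% CO2, and CellPathfinder machine-learning gating split them into Hoechst high-intensity objects or normal cells, normal cells into healthy, pyknosed or fragmented nuclei, and pyknosed cells into mitotic or apoptotic.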

[1] = 12 h, 1 µM, compound concentration 1 uM, replicate 1
[2] = 12 h, 1 µM, compound concentration 1 uM, replicate 2
[3] = 12 h, 10 µM, compound concentration 10 uM, replicate 1
[4] = 12 h, 10 µM, compound concentration 10 uM, replicate 2
[5] = 24 h, 1 µM, compound concentration 1 uM, replicate 1
[6] = 24 h, 1 µM, compound concentration 1 uM, replicate 2
[7] = 24 h, 10 µM, compound concentration 10 uM, replicate 1
[8] = 24 h, 10 µM, compound concentration 10 uM, replicate 2
[9] = 48 h, 1 µM, compound concentration 1 uM, replicate 1
[10] = 48 h, 1 µM, compound concentration 1 uM, replicate 2
[11] = 48 h, 10 µM, compound concentration 10 uM, replicate 1
[12] = 48 h, 10 µM, compound concentration 10 uM, replicate 2

O=C(O)c1cc2ccccc2c(Cc2c(O)c(C(=O)O)cc3ccccc23)c1O [PAMOIC ACID]
Population Apoptotic (%) [1]: 85%
Population Fragmented Nuclei (%) [1]: 23%
Population Healthy Nuclei (%) [1]: 68%
Population Hoechst High Intensity Objects (%) [1]: 1%
Population Membrane Permeable-Phenotype (%) [1]: 2%
Population Mitochondria Different-Phenotype (%) [1]: 0%
Population Mitotic Cells (%) [1]: 15%
Population Normal (%) [1]: 98%
Population Pyknosed Nuclei (%) [1]: 8%
Population Tubulin-Different-Phenotype (%) [1]: 0%
Total Cell Count [1]: 246
Population Apoptotic (%) [2]: 50%
Population Fragmented Nuclei (%) [2]: 15%
Population Healthy Nuclei (%) [2]: 73%
Population Hoechst High Intensity Objects (%) [2]: 0%
Population Membrane Permeable-Phenotype (%) [2]: 12%
Population Mitochondria Different-Phenotype (%) [2]: 6%
Population Mitotic Cells (%) [2]: 50%
Population Normal (%) [2]: 100%
Population Pyknosed Nuclei (%) [2]: 11%
Population Tubulin-Different-Phenotype (%) [2]: 13%
Total Cell Count [2]: 109
Population Apoptotic (%) [3]: 75%
Population Fragmented Nuclei (%) [3]: 19%
Population Healthy Nuclei (%) [3]: 75%
Population Hoechst High Intensity Objects (%) [3]: 2%
Population Membrane Permeable-Phenotype (%) [3]: 6%
Population Mitochondria Different-Phenotype (%) [3]: 1%
Population Mitotic Cells (%) [3]: 25%
Population Normal (%) [3]: 97%
Population Pyknosed Nuclei (%) [3]: 4%
Population Tubulin-Different-Phenotype (%) [3]: 4%
Total Cell Count [3]: 259
Population Apoptotic (%) [4]: 87%
Population Hoechst High Intensity Objects (%) [4]: 0%
Population Membrane Permeable-Phenotype (%) [4]: 5%
Population Mitochondria Different-Phenotype (%) [4]: 3%
Population Mitotic Cells (%) [4]: 12%
Population Normal (%) [4]: 100%
Population Pyknosed Nuclei (%) [4]: 5%
Population Tubulin-Different-Phenotype (%) [4]: 2%
Total Cell Count [4]: 140
Population Apoptotic (%) [5]: 92%
Population Fragmented Nuclei (%) [5]: 18%
Population Healthy Nuclei (%) [5]: 72%
Population Hoechst High Intensity Objects (%) [5]: 1%
Population Membrane Permeable-Phenotype (%) [5]: 2%
Population Mitochondria Different-Phenotype (%) [5]: 0%
Population Mitotic Cells (%) [5]: 8%
Population Normal (%) [5]: 98%
Population Pyknosed Nuclei (%) [5]: 8%
Population Tubulin-Different-Phenotype (%) [5]: 1%
Total Cell Count [5]: 288
Population Apoptotic (%) [6]: 76%
Population Fragmented Nuclei (%) [6]: 20%
Population Healthy Nuclei (%) [6]: 70%
Population Hoechst High Intensity Objects (%) [6]: 0%
Population Membrane Permeable-Phenotype (%) [6]: 11%
Population Mitochondria Different-Phenotype (%) [6]: 2%
Population Mitotic Cells (%) [6]: 23%
Population Normal (%) [6]: 99%
Population Pyknosed Nuclei (%) [6]: 9%
Population Tubulin-Different-Phenotype (%) [6]: 7%
Total Cell Count [6]: 139
Population Apoptotic (%) [7]: 82%
Population Fragmented Nuclei (%) [7]: 17%
Population Healthy Nuclei (%) [7]: 76%
Population Hoechst High Intensity Objects (%) [7]: 3%
Population Membrane Permeable-Phenotype (%) [7]: 5%
Population Mitochondria Different-Phenotype (%) [7]: 2%
Population Mitotic Cells (%) [7]: 17%
Population Normal (%) [7]: 96%
Population Pyknosed Nuclei (%) [7]: 5%
Population Tubulin-Different-Phenotype (%) [7]: 3%
Total Cell Count [7]: 314
Population Apoptotic (%) [8]: 90%
Population Fragmented Nuclei (%) [8]: 13%
Population Healthy Nuclei (%) [8]: 79%
Population Hoechst High Intensity Objects (%) [8]: 1%
Population Membrane Permeable-Phenotype (%) [8]: 7%
Population Mitochondria Different-Phenotype (%) [8]: 3%
Population Mitotic Cells (%) [8]: 9%
Population Normal (%) [8]: 98%
Population Pyknosed Nuclei (%) [8]: 6%
Population Tubulin-Different-Phenotype (%) [8]: 7%
Total Cell Count [8]: 163
Population Apoptotic (%) [9]: 83%
Population Fragmented Nuclei (%) [9]: 16%
Population Healthy Nuclei (%) [9]: 74%
Population Hoechst High Intensity Objects (%) [9]: 1%
Population Membrane Permeable-Phenotype (%) [9]: 2%
Population Mitochondria Different-Phenotype (%) [9]: 1%
Population Mitotic Cells (%) [9]: 16%
Population Normal (%) [9]: 98%
Population Pyknosed Nuclei (%) [9]: 9%
Population Tubulin-Different-Phenotype (%) [9]: 2%
Total Cell Count [9]: 469
Population Apoptotic (%) [10]: 90%
Population Fragmented Nuclei (%) [10]: 11%
Population Healthy Nuclei (%) [10]: 76%
Population Hoechst High Intensity Objects (%) [10]: 2%
Population Membrane Permeable-Phenotype (%) [10]: 9%
Population Mitochondria Different-Phenotype (%) [10]: 3%
Population Mitotic Cells (%) [10]: 10%
Population Normal (%) [10]: 97%
Population Pyknosed Nuclei (%) [10]: 11%
Population Tubulin-Different-Phenotype (%) [10]: 5%
Total Cell Count [10]: 177
Population Apoptotic (%) [11]: 96%
Population Fragmented Nuclei (%) [11]: 15%
Population Healthy Nuclei (%) [11]: 77%
Population Hoechst High Intensity Objects (%) [11]: 3%
Population Membrane Permeable-Phenotype (%) [11]: 5%
Population Mitochondria Different-Phenotype (%) [11]: 1%
Population Mitotic Cells (%) [11]: 3%
Population Normal (%) [11]: 96%
Population Pyknosed Nuclei (%) [11]: 6%
Population Tubulin-Different-Phenotype (%) [11]: 4%
Total Cell Count [11]: 455
Population Apoptotic (%) [12]: 89%
Population Fragmented Nuclei (%) [12]: 20%
Population Healthy Nuclei (%) [12]: 66%
Population Hoechst High Intensity Objects (%) [12]: 0%
Population Membrane Permeable-Phenotype (%) [12]: 6%
Population Mitochondria Different-Phenotype (%) [12]: 2%
Population Mitotic Cells (%) [12]: 10%
Population Normal (%) [12]: 99%
Population Pyknosed Nuclei (%) [12]: 13%
Population Tubulin-Different-Phenotype (%) [12]: 2%
Total Cell Count [12]: 218
